According to ChEMBL document CHEMBL5653608 (Br J Pharmacol, 2011):
Calls of active or inactive are those of the source. The calls are words filed in the database; no cut-off is given here.

What was measured:
[1] = molecular target: Prostaglandin E2 receptor EP4 subtype (Homo sapiens, UniProt P35408); assay: Agonist activity at human EP4 receptor expressed in CHO cells incubated for 30 mins; type: functional, cell-based
Method in brief: (§1)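 Reporter CHO cells (CRE β-lactamase host) stably expressing the human receptor, suspended in DMEM at 1 × 10^6 cells/mL. Compound in PBS/DMSO/pluronic buffer, preincubated with cells for 30 min at 37°C. In antagonist mode, agonist was then added for 90 min at 37°C; agonist mode used buffer instead. Cells were lysed by freezing, and cAMP was read by DiscoveRx enzyme-fragment luminescence after 4–20 h. Four-parameter logistic fit.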

[2] = molecular target: Prostaglandin E2 receptor EP2 subtype (Canis lupus familiaris) (UniProt Q9XT82); assay: Binding affinity to dog bronchiole EP2 receptor assessed as equilibrium binding constant incubated for 30 mins followed by agonist addition measured after 90 mins; type: tissue-based; conditions: filed as antagonist, time 120.0 min
Sequence of Prostaglandin E2 receptor EP2 subtype (Canis lupus familiaris) (Q9XT82 whole entry): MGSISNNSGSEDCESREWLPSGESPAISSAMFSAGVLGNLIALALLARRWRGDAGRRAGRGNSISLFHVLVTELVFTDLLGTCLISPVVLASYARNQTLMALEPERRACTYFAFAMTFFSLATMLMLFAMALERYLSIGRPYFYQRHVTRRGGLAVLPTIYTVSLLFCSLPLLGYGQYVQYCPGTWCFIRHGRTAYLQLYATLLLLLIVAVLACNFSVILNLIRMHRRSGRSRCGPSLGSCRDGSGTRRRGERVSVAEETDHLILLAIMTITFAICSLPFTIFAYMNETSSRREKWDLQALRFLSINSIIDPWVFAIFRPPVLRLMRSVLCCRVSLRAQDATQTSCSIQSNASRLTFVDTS

Rattus norvegicus [3] = assay: Effect on butaprost induced cutaneous blood flow in po dosed Sprague-Dawley rat measured upto 95 mins; type: functional, organism-based; conditions: dose 1-10 mg/kg
Method in brief: (§2)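 Sprague Dawley rats (442–515 g) dosed orally with compound or vehicle (0.5% methylcellulose/0.1% Tween 80, 1 mL/kg). About 1 h 25 min later rats were placed under isoflurane and the abdomen shaved. Baseline laser Doppler scans were taken every 5 min for 35 min. Then 10 µL s.c. PGE2 (3 µg/mL) or butaprost (30 µg/mL) was injected, and scanning continued 60 min. Responses were vehicle-subtracted and normalized to the final three baselines. Peak and AUC0–60 were calculated.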

[4] = molecular target: T1, Prostaglandin E2 receptor EP3 subtype (Homo sapiens, UniProt P43115); assay: Antagonist activity at human EP3 receptor expressed in CHO cells assessed as increase in cAMP level incubated for 30 mins followed by agonist addition measured after 90 mins; type: functional, cell-based
T1 sequence (P43115 whole entry): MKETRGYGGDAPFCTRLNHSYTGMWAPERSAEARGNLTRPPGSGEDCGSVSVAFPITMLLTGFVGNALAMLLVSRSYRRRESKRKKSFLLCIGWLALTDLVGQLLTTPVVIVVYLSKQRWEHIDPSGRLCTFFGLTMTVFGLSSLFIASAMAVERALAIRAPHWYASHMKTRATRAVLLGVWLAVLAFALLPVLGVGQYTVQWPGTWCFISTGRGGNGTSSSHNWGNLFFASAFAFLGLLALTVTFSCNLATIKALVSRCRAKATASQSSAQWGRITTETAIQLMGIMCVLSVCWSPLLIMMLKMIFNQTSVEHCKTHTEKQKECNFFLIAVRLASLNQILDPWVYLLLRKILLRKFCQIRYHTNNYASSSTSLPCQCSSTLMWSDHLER

[5] = Induction of relaxation in PGE2-induced carbachol pre-contracted C57BL/6 mouse trachea at 100 nM incubated for 30 mins relative to control (reference value: 11 +/- 3.2%); type: functional; set-up: scale not given: the % may be the effect or the level left; conditions: 0.5 h
Prostacyclin receptor = Prostacyclin receptor (Homo sapiens, UniProt P43119); assay: Displacement of [3H]-Iloprost from human IP receptor assessed as inhibition constant incubated for 2 hrs by TopCount NXT counter based analysis
Sequence of Prostacyclin receptor (P43119 whole entry): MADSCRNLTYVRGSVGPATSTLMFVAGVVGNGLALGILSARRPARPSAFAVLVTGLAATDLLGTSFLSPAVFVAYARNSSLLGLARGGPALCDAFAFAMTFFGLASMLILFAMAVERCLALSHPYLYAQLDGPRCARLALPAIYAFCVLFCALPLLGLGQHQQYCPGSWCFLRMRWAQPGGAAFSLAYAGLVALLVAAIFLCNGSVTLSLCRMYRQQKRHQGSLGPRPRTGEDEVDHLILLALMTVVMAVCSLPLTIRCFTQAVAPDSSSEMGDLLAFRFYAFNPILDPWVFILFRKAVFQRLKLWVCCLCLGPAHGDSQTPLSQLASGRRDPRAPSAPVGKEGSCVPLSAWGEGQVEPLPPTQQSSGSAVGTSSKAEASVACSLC
Method in brief: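 Radioligand displacement with [3H]iloprost (20 µL of a 100 nM stock), using HEK membranes expressing human IP (10 µg per well). Buffer was 10 mM HEPES, 10 mM MgCl2, 1 mM EDTA, pH 7.4, with top concentration 10 µM. Nonspecific binding was defined with 10 µM carbacyclin. Incubated 2 h at room temperature with shaking, then filtered on GF/B, washed cold and counted by scintillation. FP, TP and LTB4 assays were run externally.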

[6] = Inhibition of EFS-induced contraction of human myometrium assessed as butaprost IC50 at 10 nM incubated for 60 mins (reference value: 27.8 nM); type: functional, tissue-based
Method in brief: (§3)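 Human myometrial strips (donors aged 24–76) in a 15 mL Krebs bath at 37°C, under EFS at 15 V, 1.5 ms pulses, 10 s every 100 s, at a submaximal 15 Hz. Antagonist (10 or 100 nM) or vehicle was equilibrated for 60 min. Cumulative butaprost (0.1 nM–10 µM) or PGE2 (0.1 nM–3 µM) was given for at least five EFS responses per concentration. pKB was calculated from same-donor concentration ratios.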

[7] = Induction of relaxation in PGE2-induced carbachol pre-contracted C57BL/6 mouse trachea at 1 to 3 uM incubated for 30 mins relative to control (reference value: 11 +/- 3.2%); type: functional; set-up: scale not given: the % may be the effect or the level left; conditions: dose 1-3 µM, 0.5 h
[8] = molecular target: T2, Prostaglandin D2 receptor (Homo sapiens, UniProt Q13258); assay: Antagonist activity at human DP1 receptor expressed in CHO cells incubated for 30 mins followed by agonist addition measured after 90 mins; type: functional, cell-based; method in brief: as §1
T2 sequence (Q13258 whole entry): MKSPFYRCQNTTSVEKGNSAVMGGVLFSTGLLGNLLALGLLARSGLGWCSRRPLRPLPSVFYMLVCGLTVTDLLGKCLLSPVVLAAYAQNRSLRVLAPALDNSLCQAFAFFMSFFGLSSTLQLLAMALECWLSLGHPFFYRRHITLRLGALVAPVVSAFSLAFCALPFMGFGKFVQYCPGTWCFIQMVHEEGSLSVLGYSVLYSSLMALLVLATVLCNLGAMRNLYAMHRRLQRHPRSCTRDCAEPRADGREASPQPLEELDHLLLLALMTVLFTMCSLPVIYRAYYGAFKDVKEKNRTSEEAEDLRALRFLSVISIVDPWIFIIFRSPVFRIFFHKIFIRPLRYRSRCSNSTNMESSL

Thromboxane A2 receptor = molecular target: T3, Thromboxane A2 receptor (Homo sapiens, UniProt P21731); assay: Displacement of [3H]-Iloprost from human TP receptor assessed as inhibition constant incubated for 2 hrs by TopCount NXT counter based analysis
T3 sequence (P21731 whole entry): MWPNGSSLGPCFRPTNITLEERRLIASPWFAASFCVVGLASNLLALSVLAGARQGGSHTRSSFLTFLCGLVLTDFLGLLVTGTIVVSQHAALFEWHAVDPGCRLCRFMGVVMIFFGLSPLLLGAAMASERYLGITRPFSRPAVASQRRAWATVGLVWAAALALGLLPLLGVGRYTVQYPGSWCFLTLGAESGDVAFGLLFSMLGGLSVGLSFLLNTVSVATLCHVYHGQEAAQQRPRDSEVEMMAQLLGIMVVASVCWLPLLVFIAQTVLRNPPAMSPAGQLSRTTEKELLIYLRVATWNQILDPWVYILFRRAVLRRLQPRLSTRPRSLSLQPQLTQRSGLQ

Canis lupus familiaris = species on record: Canis lupus familiaris; assay: Induction of relaxation in PGE2-induced carbachol pre-contracted rings of Beagle dog bronchioles at 3 to 100 nM incubated for 1 hr; type: functional, tissue-based; conditions: Bronchiole, dose 3-100 nM
Method in brief: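 Beagle bronchiole rings held at 1 g tension in Krebs at 37°C (with propranolol and phentolamine), primed with 80 mM KCl. Rings were precontracted with 1 µM carbachol, then antagonist (3–100 nM) or vehicle was equilibrated for 1 h. Cumulative PGE2 relaxation curves followed, with final 10 µM nifedipine defining maximal relaxation. KB by the Lew and Angus method.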

[9] = Free plasma concentration in Sprague-Dawley rat at 1 to 10 mg/kg, po measured after 3 hrs; type: ADME, organism-based; conditions: in vivo, dose 1-10 mg/kg
[10] = Oral bioavailability in Sprague-Dawley rat at 1 mg/kg; type: ADME, organism-based; conditions: in vivo
[11] = Terminal half life in Sprague-Dawley rat at 1 mg/kg, po; type: ADME, organism-based; conditions: in vivo, read-out: beta t1/2 (converted)
Rattus norvegicus [12] = assay: Effect on butaprost-induced cutaneous blood flow in Sprague-Dawley rat assessed as reduction in mean cutaneous blood flow peak response by measuring AUC(0 to 60 mins) at 10 mg/kg, po measured upto 95 mins; type: functional; set-up: scale not given: the % may be the effect or the level left; conditions: 1.583 h; method in brief: as §2
Rattus norvegicus [13] = assay: Effect on butaprost-induced cutaneous blood flow in Sprague-Dawley rat assessed as reduction in mean cutaneous blood flow peak response at 10 mg/kg, po measured upto 95 mins; type: functional; set-up: scale not given: the % may be the effect or the level left; conditions: 1.583 h; method in brief: as §2
[14] = molecular target: T4, Prostaglandin E2 receptor EP1 subtype (Homo sapiens, UniProt P34995); assay: Antagonist activity at human EP1 receptor expressed in CHO cells assessed as increase in cAMP level incubated for 30 mins followed by agonist addition measured after 90 mins; type: functional, cell-based
T4 sequence (P34995 whole entry): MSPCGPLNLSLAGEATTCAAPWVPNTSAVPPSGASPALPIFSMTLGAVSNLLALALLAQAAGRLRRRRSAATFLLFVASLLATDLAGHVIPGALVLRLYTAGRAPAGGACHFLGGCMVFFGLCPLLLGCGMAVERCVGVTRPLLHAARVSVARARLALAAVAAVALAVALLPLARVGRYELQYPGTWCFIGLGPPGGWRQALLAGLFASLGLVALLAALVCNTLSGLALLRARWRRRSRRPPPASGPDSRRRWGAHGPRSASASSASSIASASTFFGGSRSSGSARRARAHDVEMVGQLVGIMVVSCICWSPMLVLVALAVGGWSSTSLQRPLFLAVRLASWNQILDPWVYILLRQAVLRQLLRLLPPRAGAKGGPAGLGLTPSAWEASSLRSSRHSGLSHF

[15] = Induction of relaxation in PGE2-induced carbachol pre-contracted C57BL/6 mouse trachea incubated for 30 mins; type: functional, tissue-based
Method in brief: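 Male C57BL/6 tracheal rings at 0.35 g tension in Krebs (95% O2/5% CO2, 37°C). Rings were precontracted with 10 µM carbachol before cumulative half-log PGE2 (0.1 nM–30 µM). Curves were repeated in the same ring after 30 min with 3 nM antagonist or DMSO, and 10 µM forskolin set maximal relaxation. pKB = log(CR−1) − log[B].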

[16] = Clearance in Sprague-Dawley rat at 1 mg/kg, po; type: ADME, organism-based; conditions: in vivo
[17] = Volume of distribution in Sprague-Dawley rat at 1 mg/kg, po; type: ADME, organism-based; conditions: in vivo
[18] = Displacement of [3H]-Iloprost from human LTB4 receptor assessed as inhibition constant incubated for 2 hrs by TopCount NXT counter based analysis
[19] = molecular target: T1, Prostaglandin E2 receptor EP3 subtype; assay: Agonist activity at human EP3 receptor expressed in CHO cells incubated for 30 mins; type: functional, cell-based
[20] = molecular target: T5, Prostaglandin D2 receptor 2 (Homo sapiens, UniProt Q9Y5Y4); assay: Antagonist activity at human CRTH2 receptor incubated for 30 mins followed by agonist addition measured after 90 mins; type: functional
T5 sequence (Q9Y5Y4 whole entry): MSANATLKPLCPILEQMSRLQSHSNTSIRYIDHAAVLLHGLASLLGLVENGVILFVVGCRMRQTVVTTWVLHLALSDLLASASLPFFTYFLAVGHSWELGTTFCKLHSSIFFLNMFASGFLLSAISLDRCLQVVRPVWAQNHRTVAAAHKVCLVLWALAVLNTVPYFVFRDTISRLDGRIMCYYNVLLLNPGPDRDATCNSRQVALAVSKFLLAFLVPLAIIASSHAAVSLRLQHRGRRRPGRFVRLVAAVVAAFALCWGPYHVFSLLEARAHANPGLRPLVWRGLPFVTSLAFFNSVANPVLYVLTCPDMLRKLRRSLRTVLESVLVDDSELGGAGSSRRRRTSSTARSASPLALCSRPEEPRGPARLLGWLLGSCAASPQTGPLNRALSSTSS
Method in brief: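 CHO reporter cells expressing human CRTH2, run in the DiscoveRx cAMP format. Compound preincubated with cells for 30 min at 37°C, then cells were stimulated with 8 µM forskolin plus agonist for 90 min at 37°C. Cells were lysed at −80°C and cAMP was read by luminescence. IC50 from an unconstrained four-parameter logistic fit.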

Mus musculus = species on record: Mus musculus; assay: Induction of relaxation in PGE2-induced carbachol pre-contracted C57BL/6 mouse trachea at 1 to 3 nM incubated for 30 mins; conditions: dose 1-3 nM
[21] = molecular target: Prostaglandin E2 receptor EP2 subtype (Mus musculus) (UniProt Q62053); assay: Binding affinity to mouse trachea EP2 receptor assessed as equilibrium binding constant incubated for 30 mins followed by agonist addition measured after 90 mins; type: tissue-based; conditions: filed as antagonist, time 120.0 min
Sequence of Prostaglandin E2 receptor EP2 subtype (Mus musculus) (Q62053 whole entry): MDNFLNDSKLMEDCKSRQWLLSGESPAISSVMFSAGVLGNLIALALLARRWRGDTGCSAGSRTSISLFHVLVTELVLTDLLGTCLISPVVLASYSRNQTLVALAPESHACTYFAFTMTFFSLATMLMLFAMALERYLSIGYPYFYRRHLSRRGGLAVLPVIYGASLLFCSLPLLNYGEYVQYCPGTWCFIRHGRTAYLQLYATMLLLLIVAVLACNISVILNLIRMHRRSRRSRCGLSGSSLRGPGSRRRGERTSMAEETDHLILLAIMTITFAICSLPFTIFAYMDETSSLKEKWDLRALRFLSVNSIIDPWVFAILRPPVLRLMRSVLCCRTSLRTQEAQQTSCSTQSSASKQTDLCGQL

[22] = Inhibition of EFS-induced contraction of human myometrium assessed as butaprost IC50 at 100 nM incubated for 60 mins (reference value: 27.8 nM); type: functional, tissue-based; method in brief: as §3
[23] = molecular target: Prostaglandin F2-alpha receptor (Homo sapiens, UniProt P43088); assay: Displacement of [3H]-Iloprost from human FP receptor assessed as inhibition constant incubated for 2 hrs by TopCount NXT counter based analysis
Sequence of Prostaglandin F2-alpha receptor (P43088 whole entry): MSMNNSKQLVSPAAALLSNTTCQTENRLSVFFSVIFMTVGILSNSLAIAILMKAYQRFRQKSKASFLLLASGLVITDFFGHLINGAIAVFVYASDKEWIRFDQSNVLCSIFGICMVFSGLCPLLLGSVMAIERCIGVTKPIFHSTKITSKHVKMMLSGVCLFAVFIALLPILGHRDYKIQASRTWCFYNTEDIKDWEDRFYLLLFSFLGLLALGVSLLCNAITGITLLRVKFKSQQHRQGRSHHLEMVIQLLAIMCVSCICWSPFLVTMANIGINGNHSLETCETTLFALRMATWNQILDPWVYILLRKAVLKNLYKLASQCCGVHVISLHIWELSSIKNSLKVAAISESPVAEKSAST

[24] = molecular target: T4, Prostaglandin E2 receptor EP1 subtype; assay: Agonist activity at human EP1 receptor expressed in CHO cells incubated for 30 mins; type: functional, cell-based
[25] = Free plasma concentration in Sprague-Dawley rat at 1 to 10 mg/kg, po measured after 1.5 hrs; type: ADME, organism-based; conditions: in vivo, dose 1-10 mg/kg

Sequence of Prostaglandin E2 receptor EP4 subtype (P35408 whole entry, the tested form may be a part): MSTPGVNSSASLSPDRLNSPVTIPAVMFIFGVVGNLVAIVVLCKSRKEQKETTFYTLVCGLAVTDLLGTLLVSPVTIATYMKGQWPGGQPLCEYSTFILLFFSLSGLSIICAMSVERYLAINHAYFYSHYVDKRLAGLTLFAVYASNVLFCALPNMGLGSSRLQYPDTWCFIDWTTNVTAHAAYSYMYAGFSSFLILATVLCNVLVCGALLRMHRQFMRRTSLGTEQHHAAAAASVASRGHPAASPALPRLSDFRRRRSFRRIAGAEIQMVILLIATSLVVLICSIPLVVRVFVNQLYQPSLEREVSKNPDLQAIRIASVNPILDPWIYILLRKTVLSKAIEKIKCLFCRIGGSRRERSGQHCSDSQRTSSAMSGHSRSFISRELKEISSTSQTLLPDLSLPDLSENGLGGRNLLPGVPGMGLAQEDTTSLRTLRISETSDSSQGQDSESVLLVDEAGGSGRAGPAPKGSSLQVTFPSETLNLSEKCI

EC50 [1]: > 33.3 µM
Kb [2]: 0.0025 µM
IC50 [4]: > 10 µM
Ki (Prostacyclin receptor): > 10 µM
IC50 [6]: 0.054 µM
IC50 [8]: > 32.8 µM
Ki (Thromboxane A2 receptor): > 10 µM
Cp(f) [9]: 94 nM
bioavailability [10]: 78%
half-life [11]: 8.8 h
IC50 [14]: > 10 µM
IC50 [15]: 0.0027 µM
CL/F [16]: 0.3 mL/min/kg
Vd [17]: 0.1 L/kg
Ki [18]: 4.8 µM
EC50 [19]: > 10 µM
IC50 [20]: 32 µM
Kb [21]: 0.0013 µM
IC50 [22]: 0.353 µM
Ki [23]: > 10 µM
EC50 [24]: > 10 µM
Cp(f) [25]: 170 nM
SMILES: COc1ccc2cc(OCC3(C(=O)O)CN(C(=O)c4ccc(F)cc4)C3)ccc2c1 [PF-04418948]
Activity (Rattus norvegicus [3]): Dose-Dependent Effect
Activity [5]: 106.8%
Activity [7]: 73.5%
Activity (Canis lupus familiaris): Active
Activity (Rattus norvegicus [12]): 61%
Activity (Rattus norvegicus [13]): 41%
Activity (Mus musculus): Active
